{"data": "Results collected from several papers", "DRD1": "D(1A) dopamine receptor (DRD1, Homo sapiens, UniProt P21728)", "Tyrosine-protein phosphatase YopH": "Tyrosine-protein phosphatase YopH (Yersinia enterocolitica, UniProt P15273)", "note": "Compare with care: the assays were run in different laboratories."}
{"SMILES": "C[C@H](N)Cc1ccccc1", "target": "Neuronal acetylcholine receptor subunit alpha-7 (Chrna7, Mus musculus, UniProt P49582)", "test": "ligand displacement, radioligand", "conditions": "cell membranes", "endpoint": "Ki", "result": "49.7 µM"}
{"SMILES": "O=C(O)c1cc(-c2ccc([C@@H]3C[C@@H]4C[C@H]3CN4)cc2)c2ccc(-c3ccc(C(F)(F)F)cc3)cc2c1", "target": "DRD1", "test": "cell-free assay, radioligand", "endpoint": "Ki", "result": "1.4 to 2.2 µM"}
{"SMILES": "CN(C)c1ccc(/C=C/c2cc(/C=C/c3ccc(N(C)C)cc3)n3n[n+](C)nc3n2)cc1", "target": "Tyrosine-protein phosphatase YopH", "test": "enzyme activity, inhibitor", "endpoint": "IC50", "result": "4.44 µM"}
{"SMILES": "CNC(C)C(=O)c1ccccc1 (racemic)", "target": "Sodium-dependent serotonin transporter (SLC6A4, Homo sapiens, UniProt P31645)", "test": "calcium signal, agonist, fluorescence", "endpoint": "EC50", "result": "24.8 µM"}
{"SMILES": "CC=C1[C@H]2C=C(C)C[C@]1(N)c1cc(O)c(=O)[nH]c1C2", "target": "Cholinesterase (BCHE, Equus caballus, UniProt P81908)", "test": "enzyme activity, inhibitor, Ellman", "endpoint": "IC50", "result": "155 µM"}
{"SMILES": "CC(C)CCC[C@@H](C)[C@H]1CC[C@H]2[C@@H]3CC=C4C[C@@H](O)CC[C@]4(C)[C@H]3CC[C@]12C", "target": "hly (Listeria monocytogenes, UniProt P13128)", "test": "binding", "conditions": "pH 5.5", "endpoint": "Kd", "result": "0.296 µM"}
{"SMILES": "NNC(=O)c1ccncc1", "target": "Adenosylmethionine-8-amino-7-oxononanoate aminotransferase (Mycobacterium tuberculosis, UniProt P9WQ81)", "test": "enzyme activity, inhibitor", "endpoint": "Ki", "result": "> 100 µM"}
{"SMILES": "O=C(O)c1cc(-c2ccc([C@H]3C[C@H]4C[C@@H]3NC4=O)cc2)c2ccc(-c3ccc(C(F)(F)F)cc3)cc2c1", "target": "DRD1", "test": "cell-free assay, radioligand", "endpoint": "Ki", "result": "1.4 to 2.2 µM"}
{"SMILES": "[Na+].[Na+].[Na+].[O]=[V]([O-])([O-])[O-]", "target": "Tyrosine-protein phosphatase YopH", "test": "enzyme activity, inhibitor", "endpoint": "Ki", "result": "1.58 µM"}
